Results gathered from unrelated publications.
Compare with care: the assays were run in different laboratories.

Structure (SMILES)	cell line	assay	setting	quantity	value
CCCCCCCCCCCCCCCCCCOc1ccc(CC(=O)OCCC[N+](C)(C)C)cc1	NCI-H23	cell growth or viability, SRB	10 µM	inhibition	18.9%
Nc1ccccc1/N=c1\cc(-c2ccc3c(c2)OCO3)oc2ccccc12	MOLM-13	cell growth or viability, CCK-8	1 µM	inhibition	5.39%
CCCCCCCCCCCCCCCCCCOc1cccc(CC(=O)OCC[N+]2(C)CCCC2)c1	NCI-H23	cell growth or viability, SRB	10 µM	inhibition	24.6%
CNCc1ccc(-c2cc(-c3nc(-c4ccc(S(=O)(=O)C(C)C)cc4)cnc3N)on2)cc1	CT26	cell growth or viability, ATP luminescence	24 h	IC50	3.05 µM
CCCCCCCCCCCCCCCCCCOc1ccc(CC(=O)OCC[N+](C)(C)C)cc1	NCI-H23	cell growth or viability, SRB	10 µM	inhibition	6.67%
NCCC(=O)Nc1ccc(/N=c2\cc(-c3ccc4c(c3)OCO4)oc3ccccc23)cc1	MOLM-13	cell growth or viability, CCK-8	1 µM	inhibition	3.6%
CCCCCCCCCCCCCCCCCCOCC(COP(=O)([O-])OCC[N+](C)(C)C)OC (centres unmarked)	NCI-H23	cell growth or viability, SRB	10 µM	inhibition	10.9%
C#Cc1cccc(Nc2ncnc3cc(OCCOC)c(OCCOC)cc23)c1	Bel-7402	cell growth or viability, MTT	48 h	IC50	> 20 µM
COc1ccc2oc(-c3ccc4nc(N)oc4c3)c/c(=N\c3ccccc3NC(=O)CCN)c2c1	MOLM-13	cell growth or viability, CCK-8	1 µM	inhibition	61.4%
CCCCCCCCCCCCCCCCCCOc1ccccc1CC(=O)OCC[N+]1(C)CCCCC1	NCI-H23	cell growth or viability, SRB	10 µM	inhibition	70.2%
Cc1cnc(CNC(=O)c2c(=O)c3ccc(N4CCCN(C)CC4)nc3n3c2sc2ccccc23)cn1	C6661	cell growth or viability, MTS	72 h	IC50	0.5 µM
CCCCCCCCCCCCCCCCCCOc1cccc(CC(=O)OCC[N+]2(C)CCOCC2)c1	NCI-H23	cell growth or viability, SRB	10 µM	inhibition	4.14%
COCCC(=O)Nc1ccccc1/N=c1\cc(-c2ccc3c(c2)OCO3)oc2ccccc12	MOLM-13	cell growth or viability, CCK-8	1 µM	inhibition	6.03%
C(=N\Nc1cc(N/N=C/c2cccc3cccnc23)ncn1)/c1cccc2cccnc12	Bel-7402	cell growth or viability, MTT	48 h	IC50	17.6 µM
Cc1c(Cl)c(=O)oc2cc(OCCCCSC#N)ccc12	SW1573	cell growth or viability, SRB		GI50	5.8 µM
O=c1[nH]cc(F)c(=O)[nH]1	Bel-7402	cell growth or viability, MTT	48 h	IC50	15.8 µM
CCc1nc(C(N)=O)c(Nc2ccc(N3CCC(N4CCN(C)CC4)CC3)c(OC)c2)nc1NC1CCOCC1	MOLM-13	cell growth or viability	72 h	GI50	0.032 µM
C(=N\Nc1cc(N/N=C/c2ccc3ccccc3n2)ncn1)/c1ccc2ccccc2n1	Bel-7402	cell growth or viability, MTT	48 h	IC50	34 µM

Structure (SMILES)	cell line	assay	setting	quantity	value
[NH2][Pt]([NH2])([Cl])[Cl]	NCI-H1573	cell growth or viability, MTT	48 h	IC50	75.8 µM
NCCC(=O)Nc1ccccc1/N=c1\cc(-c2ccc3c(c2)OCO3)oc2ccccc12	MOLM-13	cell growth or viability, CCK-8	1 µM	inhibition	2.07%
CC(=O)O[C@H]1C(=O)[C@@]2(C)[C@H]([C@H](OC(=O)c3ccccc3)[C@]3(O)C[C@H](OC(=O)[C@H](O)[C@@H](NC(=O)c4ccccc4)c4ccccc4)C(C)=C1C3(C)C)[C@]1(OC(C)=O)CO[C@@H]1C[C@@H]2O	CHP-212	cell growth or viability, SRB	0.1235 µM	viability	21.3%
N[C@@H](CO)C(=O)Nc1ccccc1/N=c1\cc(-c2ccc3c(c2)OCO3)oc2ccccc12	MOLM-13	cell growth or viability, CCK-8	1 µM	inhibition	8.02%
Cc1cc(=O)oc2cc(OCCCCSC#N)ccc12	SW1573	cell growth or viability, SRB		GI50	0.63 µM
C[C@@H]1COCCN1c1cc(C2([S@](C)(=N)=O)CC2)nc(-c2cc[nH]c3nccc2-3)n1	CT26	cell growth or viability, ATP luminescence	24 h	IC50	27.6 µM
Nc1nc2ccc(-c3c/c(=N\c4ccccc4NC(=O)C4CCNC4)c4ccccc4o3)cc2o1 (centres unmarked)	MOLM-13	cell growth or viability, CCK-8	1 µM	inhibition	41.4%
COC(=O)[C@H]1[C@@H](O)[C@@]2(O)c3c(OC)cc(O[C@@H]4O[C@@H]([C@H](O)CO)CO[C@H]4OC)cc3O[C@@]2(c2ccc(OC)cc2)[C@@H]1c1ccccc1	C6661	cell growth or viability, MTS	72 h	IC50	0.005 µM
CC(C)C[C@H](NC(=O)[C@H](Cc1ccccc1)NC(=O)c1cnccn1)B(O)O	CHP-212	cell growth or viability, SRB	0.3704 µM	viability	88%
O=C(O[C@@H]1COC(=O)c2cc(O)c(O)c(O)c2-c2c(cc(O)c(O)c2O)C(=O)O[C@H]1[C@@H]1OC(=O)c2cc(O)c(O)c(O)c2-c2c(O)c(O)c(O)c3c2C(=O)O[C@H]1[C@@H]3O)c1cc(O)c(O)c(O)c1	SIM-A9	NO release, inhibitor, Griess	10.7 µM, LPS-stimulated	inhibition	52%
COc1ncnc(C2CC2)c1-c1ncc2cnn(Cc3ccc(-c4nc(C(F)(F)F)cn4C(C)C)cc3)c2n1	CHP-212	cell growth or viability, SRB	12.5 µM	viability	85.3%
N#CSCCCCOc1ccc2c(-c3ccccc3)cc(=O)oc2c1	SW1573	cell growth or viability, SRB		GI50	25 µM
CCCCCCCCCCCCCCCCCCOc1ccccc1CC(=O)OCC[N+](C)(C)C	NCI-H23	cell growth or viability, SRB	10 µM	inhibition	59.8%
O=C(C[C@@H](C(F)F)n1ccc(F)n1)N1CCC(O)(Cn2cnc3c(cnn3-c3ccc(F)cc3)c2=O)CC1	CHP-212	cell growth or viability, SRB	27.43 nM	viability	72.4%
COc1ccc2/c(=N/c3ccccc3NC(=O)[C@H](C)N)cc(-c3ccc4c(c3)OCCO4)oc2c1	MOLM-13	cell growth or viability, CCK-8	1 µM	inhibition	6.88%
CCCCCCCCCCCCCCCCCCOc1cccc(CC(=O)OCCC[N+](C)(C)C)c1	NCI-H23	cell growth or viability, SRB	10 µM	inhibition	24.1%
COc1cccc2c1C(=O)c1c(O)c3c(c(O)c1C2=O)C[C@@](O)(C(=O)CO)C[C@@H]3O[C@H]1C[C@H](N)[C@H](O)[C@H](C)O1	CHP-212	cell growth or viability, SRB	0.3704 µM	viability	19.4%
